Results as given in ChEMBL document CHEMBL1629691, “Intrapulmonary pharmacokinetics and pharmacodynamics of micafungin in adult lung transplant patients” (Antimicrob Agents Chemother, 2010).
Numbered stars: 1 amine (or outer) side, 2 acyl side, 3 side chain; on linkers, the order of the positions; unused ones are H or OH. Bridge positions count the residues as written; N and C are the ends. Square brackets hold non-standard residues; d marks the D form. Peptide text beside a SMILES is read from it. * marks the point of attachment. hTyr(3S-OH,4S-OH,3'-OSO3H) = N[C@H](C(=O)O)[C@H](O)[C@@H](O)c1ccc(O)c(OS(=O)(=O)O)c1; Orn(4R-OH,5R-OH) = O=C([C@H](C[C@@H](O)[C@@H](O)N[*:3])N[*:1])[*:2]; Pro(3S-OH,4S-Me) = C[C@H]1CN[C@H](C(=O)O)[C@H]1O; X1 = CCCCCOc1ccc(-c2cc(-c3ccc(C(=O)*)cc3)no2)cc1; Gln(3R-OH) = NC(=O)C[C@@H](O)[C@H](N)C(=O)O; Hyp = O=C(O)[C@@H]1C[C@@H](O)CN1

Experiments:
[1] = Cmax in alveolar cells of lung transplant recipient invasive aspergillosis patient at 150 mg, iv QD for 4 consecutive days by HPLC; type: ADME, organism-based, Pneumocyte; parameters: dose 150 mg, route intravenous; conditions: human
Method in brief: (§1)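 150-mg IV dose; BAL at 3, 5, 8, 18 or 24 h after the dose, about 4 subjects per time group. Plasma, ELF and alveolar cell drug was measured by reversed-phase HPLC with UV detection. Values were averaged per time point. Cmax is the highest mean over the five groups; Tmax is the mean dose-to-BAL time of that group.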

[2] = Ratio of total Cmax to MIC90 in lung transplant recipient invasive aspergillosis patient infected with Aspergillus fumigatus; type: functional
[3] = Ratio of Cmax in lung transplant recipient invasive aspergillosis patient alveolar cell to MIC90 for Aspergillus fumigatus; type: functional, Pneumocyte
[4] = Drug level in alveolar cells of lung transplant recipient invasive aspergillosis patient at 150 mg, iv QD for 4 consecutive days measured after 8 hrs post last dose by HPLC; type: ADME, organism-based, Pneumocyte; conditions: human, read-out: Drug uptake
Method in brief: (§2)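 150-mg IV micafungin, then bronchoscopy with BAL (20-ml saline aliquots) at the stated time after the dose. Blood was drawn in heparin at the same time. The BAL fluid was spun at 400 × g for 5 min at 4°C; supernatant and cell pellet were frozen at −80°C. Micafungin was measured by solid-phase extraction and C8 HPLC with UV detection at 271.5 nm, using anidulafungin as internal standard.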

[5] = Ratio of fCmax in lung transplant recipient invasive aspergillosis patient plasma to MIC90 for Aspergillus fumigatus; type: functional
[6] = Ratio of drug level in epithelial lining fluid to plasma in lung transplant recipient invasive aspergillosis patient at 150 mg, iv QD for 4 consecutive days measured after 8 hrs post last dose; type: ADME, organism-based; conditions: human
Homo sapiens [7] = test: Hepatotoxicity in lung transplant recipient invasive aspergillosis patient assessed as serum creatinine level at 150 mg, iv QD for 4 consecutive days measured post last dose; type: toxicity, organism-based; conditions: in vivo
Method in brief: (§3)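 Serum creatinine, AST, ALT and total bilirubin were recorded from routine clinical laboratory tests before enrolment and again after BAL, at a mean of 10.7 days after infusion.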

[8] = Drug level in lung transplant recipient invasive aspergillosis patient plasma at 150 mg, iv QD for 4 consecutive days measured after 8 hrs post last dose by HPLC; type: ADME, organism-based; conditions: human, read-out: Drug uptake; method in brief: as §2
Homo sapiens [9] = test: Hepatotoxicity in lung transplant recipient invasive aspergillosis patient assessed as total bilirubin level at 150 mg, iv QD for 4 consecutive days measured post last dose; type: toxicity, organism-based; conditions: in vivo; method in brief: as §3
[10] = Ratio of drug level in alveolar cell to plasma of lung transplant recipient invasive aspergillosis patient at 150 mg, iv QD for 4 consecutive days measured after 18 hrs post last dose; type: ADME, organism-based, Pneumocyte; conditions: human, alveolar cells / plasma
Homo sapiens [11] = test: Hepatotoxicity in lung transplant recipient invasive aspergillosis patient assessed as serum AST level at 150 mg, iv QD for 4 consecutive days measured post last dose; type: toxicity, organism-based; conditions: in vivo; method in brief: as §3
[12] = Volume of distribution in lung transplant recipient invasive aspergillosis patient at 150 mg, iv QD for 4 consecutive days by HPLC; type: ADME, organism-based; conditions: human, in vivo
[13] = AUC (0 to 24 hrs) in alveolar cell of lung transplant recipient invasive aspergillosis patient plasma at 150 mg, iv administered as single dose; type: ADME, organism-based, Pneumocyte; parameters: time < 24 hr, dose 150 mg, route intravenous; conditions: human, alveolar cells
Method in brief: (§4)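 Single 150-mg IV dose in adult lung transplant recipients. Plasma, ELF (epithelial lining fluid) and alveolar cell concentrations were measured by HPLC at the time of bronchoscopy. AUC0-24 came from a population model: a linear four-compartment model fit to all compartments, with the plasma two-compartment model used for the plasma profile.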

[14] = Drug level in alveolar cells of lung transplant recipient invasive aspergillosis patient at 150 mg, iv QD for 4 consecutive days measured after 3 hrs post last dose by HPLC; type: ADME, organism-based, Pneumocyte; conditions: human, read-out: Drug uptake; method in brief: as §2
[15] = Elimination half life in lung transplant recipient invasive aspergillosis patient at 150 mg, iv QD for 4 consecutive days by HPLC; type: ADME, organism-based; conditions: human, in vivo, read-out: beta t1/2 (converted)
Method in brief: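 Plasma micafungin was measured by HPLC after a 150-mg IV dose in lung transplant recipients. The terminal-phase half-life was derived by model-independent (noncompartmental) analysis of plasma concentrations.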

[16] = Cmax in lung transplant recipient invasive aspergillosis patient plasma at 150 mg, iv QD for 4 consecutive days by HPLC; type: ADME, organism-based; parameters: dose 150 mg, route intravenous; conditions: human; method in brief: as §1
[17] = Drug level in lung transplant recipient invasive aspergillosis patient plasma at 150 mg, iv measured after 5 hrs post last dose by HPLC; conditions: human, read-out: Drug uptake
[18] = Ratio of drug level in alveolar cell to plasma of lung transplant recipient invasive aspergillosis patient at 150 mg, iv single dose measured after 5 hrs post dose; conditions: human, alveolar cells / plasma
[19] = Drug level in epithelial lining fluid of lung transplant recipient invasive aspergillosis patient at 150 mg, iv QD for 4 consecutive days measured after 24 hrs post last dose by HPLC; type: ADME, organism-based; conditions: human, read-out: Drug uptake; method in brief: as §2
[20] = Drug level in alveolar cells of lung transplant recipient invasive aspergillosis patient at 150 mg, iv QD for 4 consecutive days measured after 24 hrs post last dose by HPLC; type: ADME, organism-based, Pneumocyte; conditions: human, read-out: Drug uptake; method in brief: as §2
[21] = Tmax in alveolar cells of lung transplant recipient invasive aspergillosis patient at 150 mg, iv QD for 4 consecutive days by HPLC; type: ADME, organism-based, Pneumocyte; conditions: human; method in brief: as §1
[22] = Drug level in lung transplant recipient invasive aspergillosis patient plasma at 150 mg, iv QD for 4 consecutive days measured after 3 hrs post last dose by HPLC; type: ADME, organism-based; conditions: human, read-out: Drug uptake; method in brief: as §2
[23] = Drug level in epithelial lining fluid of lung transplant recipient invasive aspergillosis patient at 150 mg, iv QD for 4 consecutive days measured after 5 hrs post last dose by HPLC; type: ADME, organism-based; conditions: human, read-out: Drug uptake; method in brief: as §2
[24] = Ratio of AUC (0 to 24 hrs) in lung transplant recipient invasive aspergillosis patient alveolar cell to MIC90 for Aspergillus fumigatus; type: functional, Pneumocyte
[25] = AUC (0 to 24 hrs) in lung transplant recipient invasive aspergillosis patient plasma at 150 mg, iv administered as single dose; type: ADME, organism-based; parameters: dose 150 mg, time < 24 hr, route intravenous; conditions: human; method in brief: as §4
[26] = Ratio of drug level in epithelial lining fluid to plasma in lung transplant recipient invasive aspergillosis patient at 150 mg, iv QD for 4 consecutive days measured after 18 hrs post last dose; type: ADME, organism-based; conditions: human

With `CCCCCOc1ccc(-c2cc(-c3ccc(C(=O)N[C@H]4C[C@@H](O)[C@@H](O)NC(=O)[C@@H]5[C@@H](O)[C@@H](C)CN5C(=O)[C@H]([C@H](O)CC(N)=O)NC(=O)[C@H]([C@H](O)[C@@H](O)c5ccc(O)c(OS(=O)(=O)O)c5)NC(=O)[C@@H]5C[C@@H](O)CN5C(=O)[C@H]([C@@H](C)O)NC4=O)cc3)no2)cc1` [MICAFUNGIN] (X1-[Orn(4R-OH,5R-OH)]T[Hyp][hTyr(3S-OH,4S-OH,3'-OSO3H)][Gln(3R-OH)][Pro(3S-OH,4S-Me)]; lactam 1-C) the Cmax [1] was 17400 ng/mL, the Ratio [2] was 316 and the Ratio [3] was 1115. It also gave a concentration at 8 h [4] of 4860 ng/mL, a Ratio [5] of 3.2 and a Kp at 8 h [6] of 0.01. It also gave an Activity (Homo sapiens [7]) of 1.11 mg/dL, a concentration at 8 h [8] of 3930 ng/mL and an Activity (Homo sapiens [9]) of 0.74 mg/dL. It also gave a Kp at 18 h [10] of 7.62, an Activity (Homo sapiens [11]) of 28.6 IU/L and a Vd [12] of 17.6 L. For the same compound, the AUC(0-t) at 24 h [13] was 208 µg·h/mL, the concentration at 3 h [14] was 7170 ng/mL and the half-life [15] was 12.1 h. For the same compound, the Cmax [16] was 4930 ng/mL, the concentration at 5 h [17] was 4810 ng/mL and the Kp at 5 h [18] was 0.61. For the same compound, the concentration at 24 h [19] was 1380 ng/mL, the concentration at 24 h [20] was 9990 ng/mL and the Tmax [21] was 17.9 h. For the same compound, the concentration at 3 h [22] was 4930 ng/mL, the concentration at 5 h [23] was 690 ng/mL and the Ratio [24] was 13340. It also gave an AUC(0-t) at 24 h [25] of 79.2 µg·h/mL and a Kp at 18 h [26] of 0.04.
